Source: ChEMBL document CHEMBL1139766, “Discovery of potent and orally bioavailable heterocycle-based beta3-adrenergic receptor agonists, potential therapeutics for the treatment of obesity” (Bioorg Med Chem Lett, 2007)

Assays:
[1] = biological target: Beta-3 adrenergic receptor (Rattus norvegicus) (UniProt P26255); assay: Intrinsic activity at rat adrenergic beta-3 receptor assessed as cAMP production relative to isoproterenol; format: functional
[2] = biological target: T1, Beta-3 adrenergic receptor (Homo sapiens, UniProt P13945); assay: Intrinsic activity at human adrenergic beta-3 receptor expressed in CHO cells assessed as cAMP production relative to isoproterenol; format: functional, cell-based
Outline: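 Functional readout was cAMP levels in Chinese hamster ovary cells expressing the cloned human β3 receptor. Intrinsic activity is given as a percentage of the isoproterenol maximum. Compounds with EC50 < 100 nM and IA > 50% were tested at least twice.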
Target sequence in this assay (P13945 whole entry, looked up): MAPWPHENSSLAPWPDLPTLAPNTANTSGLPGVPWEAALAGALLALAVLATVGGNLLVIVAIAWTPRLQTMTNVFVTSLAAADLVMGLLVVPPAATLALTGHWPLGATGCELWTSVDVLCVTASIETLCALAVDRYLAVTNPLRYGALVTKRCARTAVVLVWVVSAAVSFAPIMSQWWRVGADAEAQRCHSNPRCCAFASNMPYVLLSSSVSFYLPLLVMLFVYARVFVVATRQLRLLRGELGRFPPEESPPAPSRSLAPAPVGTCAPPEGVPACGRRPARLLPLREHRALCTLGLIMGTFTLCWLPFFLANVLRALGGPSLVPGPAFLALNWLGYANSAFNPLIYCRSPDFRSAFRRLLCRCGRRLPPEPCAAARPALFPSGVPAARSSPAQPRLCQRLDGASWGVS

[3] = biological target: Beta-3 adrenergic receptor (Rattus norvegicus, UniProt P26255); assay: Agonist activity at rat adrenergic beta-3 receptor assessed as cAMP production; format: functional
[4] = biological target: T1, Beta-3 adrenergic receptor; assay: Agonist activity at human adrenergic beta-3 receptor expressed in CHO cells assessed as cAMP production; format: functional, cell-based
Outline: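 cAMP accumulation measured in CHO cells expressing cloned human β3-AR. Potency given as EC50; intrinsic activity (IA) expressed as % of isoproterenol maximum. Compounds with EC50 < 100 nM and IA > 50% tested at least twice in functional assays.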
Target sequence in this assay (P13945 whole entry): as the sequence (P13945 whole entry, looked up) above

[5] = Solubility in phosphate buffer at pH 6.5; format: physicochemical
Outline: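 Solubility measured in phosphate buffer at pH 6.5.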

Rattus norvegicus [6] = assay: Increase in oxygen consumption in rat at 3 mg/kg, po after 120 mins; format: functional
Outline: (§1)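 Rats dosed orally (0.3, 1, 3, 10 mg/kg). Baseline O2 consumption recorded every 10 min for 3 h, then dosing with compound or vehicle and 2 h further recording. Values excluded when ambulatory activity was >100 counts/10 min, along with the first five values of the run and the first value after dosing. Change taken over 0–120 min.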

[7] = biological target: Beta-1 adrenergic receptor (Homo sapiens, UniProt P08588); assay: Displacement of [125I]iodocyanopindolol from human adrenergic beta-1 receptor expressed in CHO cells; format: cell-based
[8] = biological target: Beta-2 adrenergic receptor (Homo sapiens, UniProt P07550); assay: Displacement of [125I]iodocyanopindolol from human adrenergic beta-2 receptor expressed in CHO cells; format: cell-based
Homo sapiens = species on record: Homo sapiens; assay: Selectivity for human adrenergic beta-3 receptor over human adrenergic beta-1 receptor
Outline: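 Selectivity came from radioligand binding on membranes of CHO cells expressing cloned human β1 or β3 receptors, using 125I-iodocyanopindolol. The β3 value is the high-affinity agonist-site KiH, taken from a two-site competition fit. The ratio is β1 Ki over β3 Ki.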

Rattus norvegicus [9] = assay: Increase in oxygen consumption in rat at 10 mg/kg, po after 120 mins; format: functional; outline: as §1
Rattus norvegicus [10] = assay: Increase in oxygen consumption in rat at 1.0 mg/kg, po after 120 mins; format: functional; outline: as §1
[11] = Oral bioavailability in dog; format: ADME, organism-based, Canis lupus familiaris; conditions: in vivo
Rattus norvegicus [12] = assay: Increase in heart rate in rat at 10 mg/kg; format: functional
Rattus norvegicus [13] = species on record: Rattus norvegicus; assay: Increase in oxygen consumption in rat after 120 mins; format: functional; conditions: 2 h; outline: as §1
[14] = Volume of distribution at steady state in rat; format: ADME, organism-based; conditions: in vivo, read-out: Vdss
[15] = Oral bioavailability in rat; format: ADME, organism-based; conditions: in vivo
[16] = Clearance in dog; format: ADME, organism-based, Canis lupus familiaris; conditions: in vivo
[17] = Half life in dog; format: ADME, organism-based, Canis lupus familiaris; conditions: in vivo
Outline: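 Half-life determined after IV dosing in dog.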

Rattus norvegicus [18] = assay: Increase in oxygen consumption in rat at 0.3 mg/kg, po after 120 mins; format: functional; outline: as §1
[19] = Half life in rat; format: ADME, organism-based; conditions: in vivo
Outline: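 Half-life determined after IV dosing in rat.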

[20] = Clearance in rat; format: ADME, organism-based; conditions: in vivo
[21] = Volume of distribution at steady state in dog; format: ADME, organism-based, Canis lupus familiaris; conditions: in vivo, read-out: Vdss

Chain of Beta-2 adrenergic receptor (P07550 whole entry): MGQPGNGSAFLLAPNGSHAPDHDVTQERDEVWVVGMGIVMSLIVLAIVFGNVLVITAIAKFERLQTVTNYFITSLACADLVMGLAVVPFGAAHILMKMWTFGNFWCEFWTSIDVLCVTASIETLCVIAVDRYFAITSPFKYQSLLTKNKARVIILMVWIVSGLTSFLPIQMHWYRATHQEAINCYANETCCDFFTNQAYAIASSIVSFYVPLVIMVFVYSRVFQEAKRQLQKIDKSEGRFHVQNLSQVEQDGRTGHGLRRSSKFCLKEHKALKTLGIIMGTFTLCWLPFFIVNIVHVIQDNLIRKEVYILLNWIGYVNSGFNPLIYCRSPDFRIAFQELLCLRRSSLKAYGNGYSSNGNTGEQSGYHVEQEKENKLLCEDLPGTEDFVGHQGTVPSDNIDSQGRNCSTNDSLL
Chain of Beta-1 adrenergic receptor (P08588 whole entry): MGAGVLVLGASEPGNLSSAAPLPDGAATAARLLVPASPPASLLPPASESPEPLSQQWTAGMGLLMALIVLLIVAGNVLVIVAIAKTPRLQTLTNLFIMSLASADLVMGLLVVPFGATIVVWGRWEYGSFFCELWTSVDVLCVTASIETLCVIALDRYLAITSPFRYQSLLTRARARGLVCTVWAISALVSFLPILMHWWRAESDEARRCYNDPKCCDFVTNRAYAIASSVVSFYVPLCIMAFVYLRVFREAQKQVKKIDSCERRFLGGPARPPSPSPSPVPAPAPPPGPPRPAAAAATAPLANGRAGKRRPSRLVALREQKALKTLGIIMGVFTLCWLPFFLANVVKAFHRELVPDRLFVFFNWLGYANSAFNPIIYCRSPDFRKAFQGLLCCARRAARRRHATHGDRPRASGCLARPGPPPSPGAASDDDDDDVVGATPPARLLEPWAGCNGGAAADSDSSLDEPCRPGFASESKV
Chain of Beta-3 adrenergic receptor (Rattus norvegicus) (P26255 whole entry): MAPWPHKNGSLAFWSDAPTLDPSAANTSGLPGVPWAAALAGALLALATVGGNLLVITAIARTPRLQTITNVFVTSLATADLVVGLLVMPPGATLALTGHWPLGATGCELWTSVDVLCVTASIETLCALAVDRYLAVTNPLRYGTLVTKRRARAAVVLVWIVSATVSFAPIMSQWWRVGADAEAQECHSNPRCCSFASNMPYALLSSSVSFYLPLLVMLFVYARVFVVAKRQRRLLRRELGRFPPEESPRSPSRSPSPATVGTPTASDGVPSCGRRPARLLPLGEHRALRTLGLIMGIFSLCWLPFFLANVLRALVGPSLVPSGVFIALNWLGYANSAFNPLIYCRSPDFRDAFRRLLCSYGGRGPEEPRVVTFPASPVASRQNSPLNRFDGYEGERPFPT
Chain of Beta-3 adrenergic receptor (Rattus norvegicus, UniProt P26255) (P26255 whole entry): as above

Structure (SMILES) | Intrinsic activity [2] | EC50 [4] | Ki [7] | other results
O[C@@H](CNCCOc1ccc(-c2csc(-c3ccncc3)n2)cc1)c1cccnc1 | 106% | 65 nM | 97 nM | –
O[C@@H](CNCCc1ccc(-c2csc(-c3ccccc3)n2)cc1)c1cccnc1 | 108% | 2740 nM | – | –
O[C@@H](CNCCOc1ccc(-c2csc(-c3ccccc3)n2)cc1)c1cccnc1 | 53% | 580 nM | 150 nM | Ki [8]: 500 nM
O[C@@H](CNCCc1ccc(-c2csc(C(F)(F)F)n2)cc1)c1cccnc1 | 94% | 4490 nM | – | –
O=S(=O)(Nc1ccc(CCNC[C@H](O)c2cccnc2)cc1)c1ccc(-c2nc(-c3ccc(C(F)(F)F)cc3)cs2)cc1 | 92% | – | – | –
O[C@@H](CNCCOc1ccc(-c2coc(COCc3ccccc3)n2)cc1)c1cccnc1 | 137% | 220 nM | 50 nM | –
O[C@@H](CNCCOc1ccc(-c2csc(C3CCCC3)n2)cc1)c1cccnc1 | 159% | 290 nM | 130 nM | –
O[C@@H](CNCCc1ccc(-c2csc(-c3cccnc3)n2)cc1)c1cccnc1 | 106% | 1190 nM | – | –
CCc1nc(-c2ccc(CCNC[C@H](O)c3cccnc3)cc2)cs1 | 80% | 2250 nM | – | –
O[C@@H](CNCCOc1ccc(-c2cocn2)cc1)c1cccnc1 | 94% | 20 nM | 200 nM | Activity (Rattus norvegicus [10]): 11%; bioavailability [11]: 59%; Activity (Rattus norvegicus [12]): 10%; ED20 (Rattus norvegicus [13]): 2 mg/kg; Vd [14]: 0.89 L/kg; bioavailability [15]: 66%; clearance [16]: 6 mL/min/kg; half-life [17]: 5.1 h; Activity (Rattus norvegicus [9]): 42%; Activity (Rattus norvegicus [18]): 8%; Activity (Rattus norvegicus [6]): 29%; half-life [19]: 1.4 h; clearance [20]: 13 mL/min/kg; Vd [21]: 2.8 L/kg; Ki [8]: 10 nM; Ratio Ki (Homo sapiens): 20
O[C@@H](CNCCOc1ccc(-c2csc(-c3cccnc3)n2)cc1)c1cccnc1 | 121% | 120 nM | 120 nM | –
Cc1nc(-c2ccc(CCNC[C@H](O)c3cccnc3)cc2)cs1 | 55% | 1360 nM | – | –
CCc1nc(-c2ccc(OCCNC[C@H](O)c3cccnc3)cc2)cs1 | 106% | 170 nM | 37 nM | –

The remaining compounds from weak to strong by EC50 [4], led by results:

Intrinsic activity [2] | EC50 [4] | Ki [7] | Structure (SMILES) | other results
75% | 606 nM | 1550 nM | Cc1nc(-c2ccc(OCCNC[C@H](O)c3cccnc3)cc2)c(C)o1 | –
24% | 520 nM | – | O[C@@H](CNCCOc1ccc(-c2ncco2)cc1)c1cccnc1 | –
70% | 490 nM | – | CS(=O)(=O)Nc1cc([C@@H](O)CNCCc2ccc(-c3csc(-c4ccccc4)n3)cc2)ccc1Cl | –
80% | 309 nM | 170 nM | Cc1ocnc1-c1ccc(OCCNC[C@H](O)c2cccnc2)cc1 | –
121% | 230 nM | – | Cc1nc(-c2ccc(CCNC[C@H](O)c3ccc(Cl)c(NS(C)(=O)=O)c3)cc2)cs1 | –
98% | 200 nM | – | O[C@@H](CNCCOc1ccc(-c2cnco2)cc1)c1cccnc1 | –
150% | 200 nM | 100 nM | O[C@@H](CNCCOc1ccc(-c2csc(C(F)(F)F)n2)cc1)c1cccnc1 | –
106% | 170 nM | 100 nM | Cc1nc(-c2ccc(OCCNC[C@H](O)c3cccnc3)cc2)cs1 | Intrinsic activity [1]: 113%; EC50 [3]: 13 nM; Activity (Rattus norvegicus [9]): 32%; Activity (Rattus norvegicus [6]): 20%; Ki [8]: 120 nM; Ratio Ki (Homo sapiens): 0.8
95% | 130 nM | – | CCc1nc(-c2ccc(CCNC[C@H](O)c3ccc(Cl)c(NS(C)(=O)=O)c3)cc2)cs1 | –
133% | 57 nM | 400 nM | CCc1nc(-c2ccc(OCCNC[C@H](O)c3cccnc3)cc2)co1 | Ki [8]: 37 nM; Ratio Ki (Homo sapiens): 11
135% | 57 nM | 360 nM | CC(C)c1nc(-c2ccc(OCCNC[C@H](O)c3cccnc3)cc2)co1 | Ki [8]: 49 nM; Ratio Ki (Homo sapiens): 7.4
110% | 47 nM | 210 nM | COCc1nc(-c2ccc(OCCNC[C@H](O)c3cccnc3)cc2)co1 | –
94% | 42 nM | 270 nM | OCc1nc(-c2ccc(OCCNC[C@H](O)c3cccnc3)cc2)co1 | Ki [8]: 30 nM; Ratio Ki (Homo sapiens): 8.6
111% | 37 nM | 400 nM | Cc1nc(-c2ccc(OCCNC[C@H](O)c3cccnc3)cc2)co1 | Ki [8]: 21 nM; Ratio Ki (Homo sapiens): 19
85% | 27 nM | 140 nM | O[C@@H](CNCCOc1ccc(-c2cscn2)cc1)c1cccnc1 | Intrinsic activity [1]: 104%; EC50 [3]: 26 nM; solubility [5]: > 10000 µg/mL; Activity (Rattus norvegicus [6]): 11%; Ki [8]: 10 nM; Ratio Ki (Homo sapiens): 14.2
